# Active and inactive are the calls of the source. The calls are words filed in the database; no cut-off is given here.
# Legend:
# [1] = Acute toxicity in BALB/c mouse assessed as body weight regain at 60 mg/kg, ip administered as single dose measured after 4 days; type: organism-based; conditions: in vivo, 96 h, time 4 day
# [2] = Acute toxicity in BALB/c mouse assessed as white discharge from eyes at 15 to 80 mg/kg, ip administered as single dose; type: organism-based; conditions: in vivo, dose 15-80 mg/kg
# [3] = Acute toxicity in BALB/c mouse assessed as white discharge from eyes at 15 to 80 mg/kg, ip administered as single dose measured after 24 hrs; type: organism-based; conditions: in vivo, dose 15-80 mg/kg
# [4] = target: T1, TLR7 and TLR8 (Homo sapiens) (UniProt Q9NYK1+Q9NR97); experiment: Agonist activity at human TLR7/8 expressed in human PBMC cells assessed as induction of IFN-gamma production at 0.5 ug/ml incubated for 24 hrs by multiplexed immunoassay; type: cell-based; conditions: filed as agonist, dose 0.5 µg/ml
# In short: (§1)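 PBMCs from five healthy donors, at 3.0 × 10⁶ cells/mL, received one compound concentration for 24 h. Cytokines in centrifuged supernatants were measured in duplicate with a multiplex magnetic bead cytokine panel.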
# [5] = Acute toxicity in BALB/c mouse assessed as body weight loss at 60 mg/kg, ip administered as single dose relative to control; type: organism-based; conditions: in vivo
# [6] = target: T1, TLR7 and TLR8 (Homo sapiens); experiment: Agonist activity at human TLR7/8 expressed in human PBMC cells assessed as induction of IFN-alpha production at 0.5 ug/ml incubated for 24 hrs by multiplexed immunoassay; type: cell-based; conditions: filed as agonist, dose 0.5 µg/ml; in short: as §1
# [7] = target: T1, TLR7 and TLR8 (Homo sapiens); experiment: Agonist activity at human TLR7/8 expressed in human PBMC cells assessed as induction of VEGF secretion incubated for 12 hrs by multiplexed immunoassay; type: cell-based; conditions: filed as agonist
# In short: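 Healthy-volunteer PBMCs from a single donor were isolated by Ficoll−Hypaque gradient and plated at 2.0 × 10⁶ cells/mL. They were stimulated for 12 h with escalating compound concentrations. Supernatants were assayed in duplicate on a 41-analyte magnetic bead cytokine/chemokine panel read by Luminex. EC_max is the concentration giving maximal cytokine induction.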
# [8] = Acute toxicity in BALB/c mouse assessed as mild diarrhea at 15 to 80 mg/kg, ip administered as single dose; type: organism-based; conditions: in vivo, dose 15-80 mg/kg
# [9] = target: T2, Toll-like receptor 9 (Homo sapiens) (UniProt Q9NR96); experiment: Agonist activity at human TLR9 expressed in HEK-Blue hTLR9 cells assessed as activation of NFkappaB incubated for 6 to 16 hrs by SEAP reporter gene based assay; type: cell-based; conditions: time 6-16 hrs
# T2 sequence (whole entry): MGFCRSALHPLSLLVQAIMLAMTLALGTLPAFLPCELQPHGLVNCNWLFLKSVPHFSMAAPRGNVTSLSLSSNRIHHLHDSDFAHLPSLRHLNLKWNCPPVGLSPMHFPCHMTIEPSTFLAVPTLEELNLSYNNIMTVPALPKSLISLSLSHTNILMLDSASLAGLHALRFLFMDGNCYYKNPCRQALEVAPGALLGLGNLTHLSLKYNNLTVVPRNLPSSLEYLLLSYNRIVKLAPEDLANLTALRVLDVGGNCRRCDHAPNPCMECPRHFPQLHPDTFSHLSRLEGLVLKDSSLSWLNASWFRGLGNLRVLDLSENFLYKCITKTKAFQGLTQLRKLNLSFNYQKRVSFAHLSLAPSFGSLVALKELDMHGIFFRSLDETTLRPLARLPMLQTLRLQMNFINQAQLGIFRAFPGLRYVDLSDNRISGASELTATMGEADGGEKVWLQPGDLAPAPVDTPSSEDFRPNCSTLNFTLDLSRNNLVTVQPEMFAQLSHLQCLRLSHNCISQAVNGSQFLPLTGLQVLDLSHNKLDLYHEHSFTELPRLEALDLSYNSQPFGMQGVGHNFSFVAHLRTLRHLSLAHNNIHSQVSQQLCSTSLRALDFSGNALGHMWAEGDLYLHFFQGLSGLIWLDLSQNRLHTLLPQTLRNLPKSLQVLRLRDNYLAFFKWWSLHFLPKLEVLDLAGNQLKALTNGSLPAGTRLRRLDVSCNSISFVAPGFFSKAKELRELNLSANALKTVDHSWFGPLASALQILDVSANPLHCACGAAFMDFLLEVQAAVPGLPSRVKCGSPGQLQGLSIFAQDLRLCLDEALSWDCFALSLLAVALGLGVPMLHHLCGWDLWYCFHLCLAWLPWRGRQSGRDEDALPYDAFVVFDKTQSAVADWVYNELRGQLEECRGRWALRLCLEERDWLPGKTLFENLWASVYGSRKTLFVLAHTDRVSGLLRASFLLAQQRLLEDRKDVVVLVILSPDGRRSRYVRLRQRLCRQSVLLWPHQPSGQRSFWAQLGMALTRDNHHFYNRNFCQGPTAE
# In short: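 HEK293-derived SEAP reporter cells stably expressing the matching human TLR (2, 3, 4, 7, 8 or 9), kept under selection antibiotics. SEAP is driven by an NF-κB/AP-1-inducible promoter. HEK-Blue Null2-k (no TLR7/8) serves as the parental line. Cells were given escalating concentrations of stimuli for 6−16 h, then SEAP was read with HEK-Blue detection at 620 nm.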
# T1 sequence (Q9NR97 whole entry, looked up): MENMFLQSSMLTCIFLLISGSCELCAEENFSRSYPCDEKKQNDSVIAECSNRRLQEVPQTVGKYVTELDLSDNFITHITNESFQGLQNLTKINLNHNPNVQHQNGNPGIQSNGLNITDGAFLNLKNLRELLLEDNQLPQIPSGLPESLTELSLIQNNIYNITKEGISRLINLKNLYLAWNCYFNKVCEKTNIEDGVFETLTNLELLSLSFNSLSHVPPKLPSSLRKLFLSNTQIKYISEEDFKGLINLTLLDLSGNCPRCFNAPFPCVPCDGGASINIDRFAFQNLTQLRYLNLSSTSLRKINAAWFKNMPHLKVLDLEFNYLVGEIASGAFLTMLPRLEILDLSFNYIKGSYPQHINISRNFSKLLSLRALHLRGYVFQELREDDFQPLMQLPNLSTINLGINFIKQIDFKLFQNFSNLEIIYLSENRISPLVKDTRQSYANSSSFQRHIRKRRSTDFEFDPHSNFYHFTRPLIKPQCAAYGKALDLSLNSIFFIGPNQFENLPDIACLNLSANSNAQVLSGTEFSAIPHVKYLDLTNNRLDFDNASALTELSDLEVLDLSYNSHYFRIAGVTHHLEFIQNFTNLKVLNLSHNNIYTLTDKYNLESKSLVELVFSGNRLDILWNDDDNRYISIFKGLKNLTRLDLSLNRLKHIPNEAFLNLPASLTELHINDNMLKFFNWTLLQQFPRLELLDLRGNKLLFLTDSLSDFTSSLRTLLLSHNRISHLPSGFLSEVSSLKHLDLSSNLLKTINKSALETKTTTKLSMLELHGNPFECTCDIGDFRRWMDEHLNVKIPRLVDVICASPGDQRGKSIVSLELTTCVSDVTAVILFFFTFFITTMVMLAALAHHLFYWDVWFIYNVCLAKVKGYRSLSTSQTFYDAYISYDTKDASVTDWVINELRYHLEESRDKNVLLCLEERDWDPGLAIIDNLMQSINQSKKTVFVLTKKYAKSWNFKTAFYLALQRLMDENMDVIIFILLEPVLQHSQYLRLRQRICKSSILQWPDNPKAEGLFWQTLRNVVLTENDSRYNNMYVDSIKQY
# T1 sequence (Q9NYK1 whole entry, looked up): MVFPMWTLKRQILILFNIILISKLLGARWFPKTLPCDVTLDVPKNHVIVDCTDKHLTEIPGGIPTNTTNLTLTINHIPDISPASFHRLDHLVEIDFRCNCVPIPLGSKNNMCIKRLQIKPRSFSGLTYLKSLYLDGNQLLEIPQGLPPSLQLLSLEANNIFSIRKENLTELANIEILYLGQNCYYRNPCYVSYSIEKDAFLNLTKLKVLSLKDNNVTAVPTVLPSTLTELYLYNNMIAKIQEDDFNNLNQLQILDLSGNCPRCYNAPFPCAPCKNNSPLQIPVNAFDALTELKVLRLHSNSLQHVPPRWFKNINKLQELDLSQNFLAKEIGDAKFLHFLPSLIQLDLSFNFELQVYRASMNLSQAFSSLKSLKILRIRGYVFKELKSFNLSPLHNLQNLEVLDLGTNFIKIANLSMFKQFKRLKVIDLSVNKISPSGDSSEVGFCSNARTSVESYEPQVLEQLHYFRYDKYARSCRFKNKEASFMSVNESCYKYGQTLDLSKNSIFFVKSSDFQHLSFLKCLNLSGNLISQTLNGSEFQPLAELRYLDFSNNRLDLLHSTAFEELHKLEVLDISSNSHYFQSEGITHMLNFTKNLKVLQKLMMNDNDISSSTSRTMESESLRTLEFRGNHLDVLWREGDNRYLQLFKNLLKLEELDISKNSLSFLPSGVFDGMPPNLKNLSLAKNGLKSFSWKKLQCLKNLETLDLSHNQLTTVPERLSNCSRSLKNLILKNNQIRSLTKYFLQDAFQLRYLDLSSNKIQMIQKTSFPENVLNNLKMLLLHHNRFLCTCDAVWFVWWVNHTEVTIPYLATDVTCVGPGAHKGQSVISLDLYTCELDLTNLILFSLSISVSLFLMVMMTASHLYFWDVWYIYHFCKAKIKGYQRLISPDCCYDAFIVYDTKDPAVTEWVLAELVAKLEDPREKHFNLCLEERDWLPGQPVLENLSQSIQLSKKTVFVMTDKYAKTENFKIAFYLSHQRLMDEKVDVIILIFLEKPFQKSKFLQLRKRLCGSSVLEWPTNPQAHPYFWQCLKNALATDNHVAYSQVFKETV
Compound,Activity [1],Activity [2],Activity [3],Activity [4],Activity [5] [%],Activity [6],Activity [7],Activity [8],Activity [9]
COCCNc1nc(N)nc2ccc(Cc3ccc(CN(C)C)cc3)nc12,Non-Toxic,Toxic,Non-Toxic,Active,15.3,Active,Active,Toxic,inactive
CCCCNc1nc(N)nc2ccc(Cc3ccc(CN(C)C)cc3)nc12,Non-Toxic,Toxic,Non-Toxic,Active,17.6,Active,Active,Toxic,inactive

# Reference: ChEMBL document CHEMBL5036324 (J Med Chem, 2021)
